Test results taken from ChEMBL document CHEMBL1148966, “Cytotoxic steroidal saponins from Polygonatum zanlanscianense” (J Nat Prod, 2004).
In brackets after ≈: the same amount, converted by molar mass.

Test system: HeLa
Experiment: Cytotoxicity against human HeLa cells after 72 hrs by MTT assay
Assay type: functional, cell-based
Summary of the method: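 HeLa cells in 96-well microplates; viability by MTT colorimetric assay, optical density read at 570 nm on a plate reader; IC50 reported in µg/mL. Cisplatin run as positive control.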

SMILES | IC50 [µg/mL]
CC1=CC(=O)CC(C)(C)[C@H]1CC[C@@H](C)O[C@@H]1O[C@H](CO[C@@H]2O[C@H](CO)[C@@H](O)[C@H](O)[C@H]2O)[C@@H](O)[C@H](O)[C@H]1O | 20.1 (≈ 37.5 µM)
C[C@H]1O[C@@H](O[C@H]2CC[C@@]3(C)C(=CC[C@H]4[C@@H]5C[C@@H]6O[C@@]7(OC[C@H](CO)C[C@@H]7O)[C@@H](C)[C@@H]6[C@@]5(C)C(=O)C[C@@H]43)C2)[C@H](O)[C@@H](O)[C@H]1O[C@@H]1O[C@H](CO)[C@@H](O)[C@H](O)[C@H]1O [POLYGONATOSIDE C] | 7.45 (≈ 9.69 µM)
C[C@@H]1O[C@@H](O[C@H]2[C@H](O)[C@@H](O)[C@H](O[C@H]3CC[C@@]4(C)C(=CC[C@H]5[C@@H]6C[C@@H]7O[C@]8(CC[C@@H](CO[C@@H]9O[C@H](CO)[C@@H](O)[C@H](O)[C@H]9O)CO8)[C@@H](C)[C@@H]7[C@@]6(C)CC[C@@H]54)C3)O[C@@H]2CO)[C@H](O)[C@H](O)[C@H]1O [POLYGONATOSIDE D] | 5.83 (≈ 6.47 µM)
C[C@@H]1CC[C@@]2(OC1)O[C@H]1C[C@H]3[C@@H]4CC=C5C[C@@H](O[C@@H]6O[C@H](CO)[C@@H](O[C@@H]7OC[C@@H](O)[C@@H](O)[C@@H]7O)[C@H](O)[C@H]6O[C@@H]6O[C@@H](C)[C@H](O)[C@@H](O)[C@H]6O)CC[C@]5(C)[C@H]4CC[C@]3(C)[C@H]1[C@@H]2C | 14.6 (≈ 17 µM)
C[C@H]1O[C@@H](O[C@H]2CC[C@@]3(C)C(=CC[C@H]4[C@@H]5C[C@@H]6O[C@]7(CC[C@@H](CO[C@@H]8O[C@H](CO)[C@@H](O)[C@H](O)[C@H]8O)CO7)[C@@H](C)[C@@H]6[C@@]5(C)C(=O)C[C@@H]43)C2)[C@H](O)[C@@H](O)[C@H]1O[C@@H]1O[C@H](CO)[C@@H](O)[C@H](O)[C@H]1O [POLYGONATOSIDE A] | 5.06 (≈ 5.53 µM)
C[C@@H]1CC[C@@]2(OC1)O[C@H]1C[C@H]3[C@@H]4CC=C5C[C@@H](O[C@@H]6O[C@H](CO)[C@@H](O[C@@H]7OC[C@@H](O)[C@@H](O[C@@H]8O[C@@H](C)[C@H](O[C@@H]9O[C@@H](C)[C@H](O)[C@@H](O)[C@H]9O)[C@@H](O)[C@H]8O)[C@@H]7O)[C@H](O)[C@H]6O[C@@H]6O[C@@H](C)[C@H](O)[C@@H](O)[C@H]6O)CC[C@]5(C)[C@H]4CC[C@]3(C)[C@H]1[C@@H]2C [PARISSAPONIN PB] | 3.14 (≈ 2.74 µM)
C[C@H]1[C@H]2[C@H](C[C@H]3[C@@H]4CC=C5C[C@@H](O[C@@H]6O[C@H](CO)[C@H](O[C@@H]7O[C@H](CO)[C@@H](O)[C@H](O)[C@H]7O[C@@H]7O[C@H](CO)[C@@H](O)[C@H](O)[C@H]7O)[C@H](O)[C@H]6O)CC[C@]5(C)[C@H]4CC[C@]23C)O[C@]12CC[C@@H](CO)CO2 | 5.24 (≈ 5.71 µM)
C[C@H]1[C@H]2[C@H](C[C@H]3[C@@H]4CC=C5C[C@@H](O[C@@H]6O[C@H](CO)[C@H](O[C@@H]7O[C@H](CO)[C@@H](O)[C@H](O)[C@H]7O)[C@H](O)[C@H]6O)CC[C@]5(C)[C@H]4CC(=O)[C@]23C)O[C@]12CC[C@@H](CO[C@@H]1O[C@H](CO)[C@@H](O)[C@H](O)[C@H]1O)CO2 | 5.13 (≈ 5.51 µM)
C[C@@H]1O[C@@H](O[C@H]2[C@H](O[C@H]3CC[C@@]4(C)C(=CC[C@H]5[C@@H]6C[C@@H]7O[C@]8(CC[C@@H](CO)CO8)[C@@H](C)[C@@H]7[C@@]6(C)CC[C@@H]54)C3)O[C@H](CO)[C@@H](O[C@@H]3O[C@@H](C)[C@H](O)[C@@H](O)[C@H]3O)[C@@H]2O)[C@H](O)[C@H](O)[C@H]1O | 3.62 (≈ 4.09 µM)
C[C@@H]1CC[C@@]2(OC1)O[C@H]1C[C@H]3[C@@H]4CC=C5C[C@@H](O[C@@H]6O[C@H](CO)[C@@H](O)[C@H](O[C@@H]7O[C@H](CO)[C@@H](O)[C@H](O)[C@H]7O)[C@H]6O[C@@H]6O[C@@H](C)[C@H](O)[C@@H](O)[C@H]6O)CC[C@]5(C)[C@H]4CC[C@]3(C)[C@H]1[C@@H]2C [GRACILLIN] | 12.7 (≈ 14.4 µM)
C[C@@H]1CC[C@@]2(OC1)O[C@H]1C[C@H]3[C@@H]4CC=C5C[C@@H](O[C@@H]6O[C@H](CO)[C@@H](O)[C@H](O)[C@H]6O[C@@H]6O[C@@H](C)[C@H](O)[C@@H](O)[C@H]6O)CC[C@]5(C)[C@H]4CC[C@]3(C)[C@H]1[C@@H]2C [OPHIOPOGONIN C] | 6.23 (≈ 8.62 µM)
